Hits are enriched below; roughly 3.3% of the tested compounds scored in any of these assays.
FXN GAA850 act = activators of GAA850 frataxin (FXN) promoter | HEK293 lucGAA850 FXN promoter luciferase reporter, 24 h; percent of 10 µM SAHA response | 0.56% of 360,000 active | AID 540364 | activation, % at 6 µM;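 active = activation above the average of all compounds screened plus 3 SD, cutoff fixed separately per campaign, cut at about 7.5% in these data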;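 also: 0% = DMSO wells and 100% = 10 µM SAHA wells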
ABCB6 inh 2 = inhibitors of human ABC transporter ABCB6. AID 602162. 0.19% of 360,000 active. K562-ABCB6 porphyrin accumulation, flow cytometry, 1 h; active compounds read low. fluorescence ratio to DMSO, % at 10 µM. Q9NP58;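 active = fluorescence ratio to DMSO below 75%, the collection mean minus 3 SD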;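 also: signal is porphyrin accumulated inside mitochondria; 100% equals median channel fluorescence of DMSO control wells; lower ratio means ABCB6 inhibition with less porphyrin fluorescence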
AHR activator = activators of human aryl hydrocarbon receptor; 2.5% of 320,000 active; activation, % at 5 µM; P35869; AHR-responsive luciferase reporter cells, luminescence; in the data active = activation above about 47%;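 also: 0% = vehicle wells and 100% = reference agonist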
Target sequence (P35869 whole entry, looked up): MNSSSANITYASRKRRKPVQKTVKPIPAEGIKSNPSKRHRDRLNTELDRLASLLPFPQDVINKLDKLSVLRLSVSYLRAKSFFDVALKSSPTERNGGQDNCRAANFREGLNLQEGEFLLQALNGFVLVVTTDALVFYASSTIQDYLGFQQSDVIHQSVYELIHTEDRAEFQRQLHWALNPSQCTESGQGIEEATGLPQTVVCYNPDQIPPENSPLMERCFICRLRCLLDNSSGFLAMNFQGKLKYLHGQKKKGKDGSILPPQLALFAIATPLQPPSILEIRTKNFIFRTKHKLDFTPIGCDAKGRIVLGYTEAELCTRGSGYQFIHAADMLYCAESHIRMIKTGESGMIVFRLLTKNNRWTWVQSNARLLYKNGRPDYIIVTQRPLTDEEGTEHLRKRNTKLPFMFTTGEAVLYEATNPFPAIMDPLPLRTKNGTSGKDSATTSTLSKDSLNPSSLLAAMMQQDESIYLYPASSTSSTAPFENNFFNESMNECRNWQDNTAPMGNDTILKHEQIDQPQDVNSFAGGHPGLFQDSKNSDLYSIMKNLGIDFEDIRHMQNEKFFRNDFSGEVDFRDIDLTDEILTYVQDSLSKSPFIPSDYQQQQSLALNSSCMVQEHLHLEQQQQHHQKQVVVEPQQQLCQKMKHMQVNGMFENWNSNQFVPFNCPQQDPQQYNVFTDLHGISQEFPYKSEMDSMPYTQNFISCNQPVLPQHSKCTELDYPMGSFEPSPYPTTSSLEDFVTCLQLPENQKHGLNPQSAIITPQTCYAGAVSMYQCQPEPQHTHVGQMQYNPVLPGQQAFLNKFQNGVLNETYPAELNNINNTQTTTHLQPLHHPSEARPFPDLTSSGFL
STAT3 activator = increases IL-6 driven STAT3 reporter signal | U3A cells, IL-6 STAT3-luciferase reporter, luminescence; 100% = signal with IL-6 EC80 alone | activation (% of control), % at 5.6 µM | 0.91% of 190,000 active | AID 871;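 active = activation above the screen-wide mean of compound activation plus 3 SD, cut at about 130% in these data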;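 also: 0% = background luminescence of wells with medium and substrate only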
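Test system: Human STAT1-deficient U3A cells with stable STAT3-luciferase reporter | Also added: Interleukin-6, 33 ng/mL | Timing: Compound pre-incubation 1 h before IL-6, then 6 h stimulation at 37 °C | Technique: Luciferase reporter luminescence | Read-out: Percent of IL-6-only median luminescence | Benchmarks: IL-6-only wells as 100% reference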
* hit, by the source's call; nt = no result given.

SMILES	FXN GAA850 act	ABCB6 inh 2	AHR activator	STAT3 activator
CC(=O)c1cccc(NC(=O)C2(C)Cc3c(-c4ccccc4)ccnc3O2)c1 (stereo not given)	0.9	95.0	nt	nt
O=C(c1ccco1)N1CCN(c2ncnc3c(-c4ccc(Cl)cc4)nsc23)CC1	-6.6	101.0	57.7*	nt
NNC(=O)c1cc2c(s1)-c1cc(Cl)ccc1SC2	3.2	122.0	64.3*	nt
CC(C)CN1CCC(=O)N([C@H](COc2ccccc2)Cc2ccccc2)CC1	0.2	99.0	1.9	nt
COc1ccc(NC(=O)c2cccc(OC(F)F)c2)cc1Cl	4.2	97.0	49.4*	93.9
Nc1ccc(N=Nc2ccccc2O)c(N)c1	2.0	100.0	72.0*	nt
CSc1nc(C)cc(SCC(=O)N/N=C/c2ccccc2)n1	0.7	96.0	71.4*	99.8
O=C(Nc1ccccc1OC(F)F)c1ccc(S(=O)(=O)N2CCCC2)cc1	-0.9	98.0	1.4	nt
Cc1cc(=O)[nH]c(Nc2ccc(N(C)C)cc2)n1	-1.7	99.0	55.4*	nt
COCCNC(=O)c1c(N)n(/N=C/c2cccs2)c2nc3ccccc3nc12	-0.9	97.0	50.0*	76.2
COc1ccc(NC(=O)C(=O)NCCO)cc1Cl	1.3	105.0	59.0*	97.9
Cc1ccc(Cn2c(C(C)Nc3nc(-c4ccc(F)cc4)cs3)nc3cc(Cl)c(Cl)cc32)cc1 (stereo not given)	2.5	97.0	58.8*	nt
CC(=O)c1ccc(NC(=O)c2cc(C)nc3ccccc23)cc1	2.0	100.0	3.5	nt
COC(=O)c1ccccc1NC(=O)c1ccc(-c2cccc(Cl)c2)o1	0.2	99.0	1.8	97.2
Cc1ccc(NC(=O)Nc2nnc(-c3ccccc3F)s2)cc1	1.4	98.0	-0.3	nt
CCOC(=O)/C(=C\c1ccc(OC(F)F)cc1)C1=Nn2c(nnc2-c2ccc(Cl)cc2)SC1	8.2*	88.0	2.3	97.5
O=C(Nc1ccc(O)cc1)C1CCCN1S(=O)(=O)c1ccc(F)cc1 (stereo not given)	0.7	104.0	78.8*	102.2
CC(=O)c1c(C)[nH]c(C(=O)Nc2cccc3ccccc23)c1C	2.0	100.0	110.1*	nt
O=C(NCCSc1c[nH]c2ccccc12)c1c(F)cccc1F	-0.8	96.0	0.4	nt
Cc1cc(C)cc(C(=O)Nc2nc3ccccc3[nH]2)c1	2.5	100.0	56.8*	nt
O=C(CNC(=O)c1ccc([N+](=O)[O-])cc1)c1ccccc1	2.8	99.0	-4.9	99.5
COc1ccccc1CC(=O)c1ccc(OCc2ccccc2)cc1	4.1	98.0	48.5*	nt
Cc1ccc(N2CC(C(=O)Nc3ccc(S(=O)(=O)Nc4nccc(C)n4)cc3)CC2=O)cc1 (stereo not given)	1.7	102.0	-1.9	100.4
O=[N+]([O-])c1ccc(OCCO)nc1	1.3	102.0	-0.9	nt
c1ccc(-c2noc(-c3ccccc3-c3ccccc3)n2)cc1	-0.2	102.0	61.8*	89.1
SMILES	FXN GAA850 act	ABCB6 inh 2	AHR activator	STAT3 activator
O=C1c2ccccc2S(=O)(=O)N1CC1CC(c2ccccc2)=NO1 (stereo not given)	5.3	96.0	4.4	119.4
Nc1n[nH]c(C2CC2)c1N=Nc1ccc(Cl)c(Cl)c1	3.2	97.0	96.4*	nt
COc1ccccc1Nc1ncc(C(=O)N2CCC(C(N)=O)CC2)c2ccccc12	1.8	93.0	5.5	101.6
CN(CC(=O)N1CCCCCC1)S(=O)(=O)c1ccc(F)cc1	4.4	582.0	3.0	103.0
COc1ccc(-c2cccc(NC(=O)c3ccc4c(c3)OCO4)c2)nn1	0.6	96.0	65.5*	nt
Cc1csc(NC(=O)c2ccc3c(=O)n4c(nc3c2)CCCCC4)n1	3.7	97.0	20.4	102.7
CCOC(=O)c1ccc(NC(=O)CCNS(=O)(=O)c2cc(Br)cnc2N)cc1	-0.1	102.0	2.0	nt
Cc1cccc(C)c1OCc1cc(C(=O)N2CC3C[C@@H]4CC2C[C@H](C3)C4)no1	3.8	91.0	11.9	nt
COc1cccc(C2c3[nH]c4ccccc4c3CCN2Cc2cnc(C)s2)c1OC (stereo not given)	-4.6	94.0	13.9	128.7
O=C1CC(NCc2cccs2)C(=O)N1c1ccc(Cl)cc1 (stereo not given)	-1.0	94.0	72.5*	96.7
COC(=O)N1C2CCCCC2=NN(c2ccccc2)N1C(=O)OC (stereo not given)	nt	90.0	nt	nt
COc1ccc(NC(=O)C2Cc3c(-c4ccc(NC(C)=O)cc4)ccnc3O2)cc1 (stereo not given)	-2.6	87.0	nt	nt
COc1cccc(-c2nc(N3CCN(Cc4ccccc4)CC3)c3ccccc3n2)c1O	1.8	91.0	17.1	nt
CCOc1cc(/C=N/n2cnnc2)cc(Br)c1O	-0.4	105.0	-1.6	99.0
COc1ccccc1NC(=O)CCCCCN1C(=O)c2cccc([N+](=O)[O-])c2C1=O	0.4	91.0	15.0	nt
Cc1ccc(-c2nc3cnccn3c2Nc2ccc3c(c2)OCO3)o1	2.9	96.0	52.8*	96.8
Cc1ccc2[nH]c3ccccc3c(=O)c2c1	2.2	96.0	6.4	nt
C/C(=N\NC(=O)c1cc(C2CC2)nc2ccccc12)c1ccc(C)s1	-3.2	98.0	50.6*	92.6
O=C(NN=Cc1c[nH]c2ccccc12)NN=Cc1c[nH]c2ccccc12	2.2	90.0	nt	nt
COc1cccc(C=Nc2ccccc2C(=O)Nc2nccs2)c1OC	1.3	96.0	-1.2	103.8
C=CCn1c(CCNC(=O)c2cccs2)nnc1SCC(=O)Nc1cccc(Cl)c1C	-5.5	95.0	0.1	100.8
COc1cc(-c2noc(C)c2C#Cc2nccn2C)cc(OC)c1OC	-1.6	95.0	65.6*	nt
COc1ccc(C(=O)Nc2ccc3c(c2)Cc2ccccc2-3)cc1	2.5	105.0	0.6	103.0
O=c1c2ccccc2nc(SCc2ccncc2)n1CC1CCCO1 (stereo not given)	0.4	100.0	10.2	102.9
O=[N+]([O-])c1ccc(O)c(/C=N\N=C2c3ccccc3-c3ccccc32)c1	2.9	96.0	47.5*	118.8
SMILES	FXN GAA850 act	ABCB6 inh 2	AHR activator	STAT3 activator
COc1cccc(OCC(=O)NN=C2c3ccccc3-c3ccccc32)c1	2.2	44.0*	4.8	83.5
CCOc1cc(C(=O)Nc2ccc3c(c2)OCO3)ccc1OC(F)F	4.9	93.0	50.6*	90.8
COC(=O)c1c(C)[nH]c(O)c1C=Nc1ccc(Oc2ccccc2)cc1	-0.2	114.0	-3.1	90.7
O=C(CCC(=O)Nc1ccc(F)cc1)N/N=C/c1ccccc1O	1.5	99.0	6.4	100.8
CC1CCN(c2ccccc2NC(=O)c2ccc(C#N)cc2F)CC1	1.1	95.0	71.1*	92.7
COc1cccc(NC(=O)Cn2c(CCC(=O)O)ccc2-c2ccc(C)cc2)c1	0.5	101.0	1.1	103.1
COc1cc(C(c2c(O)cc(C)[nH]c2=O)c2c(O)cc(C)[nH]c2=O)ccc1O	1.6	95.0	nt	nt
COc1ccc(-c2nnc3ccc(SCC(=O)N4CCCCCC4)nn23)cc1OC	1.5	95.0	-3.0	nt
COc1ccc(N(Cc2nnc3n2CCCCC3)C(=O)Nc2ccccc2)cc1	1.7	103.0	-0.1	97.4
CCOc1ccccc1Nc1nc(-c2sc(NC(=O)c3ccccc3)nc2C)cs1	nt	nt	72.2*	95.6
CCc1cc[n+](C2=C([O-])c3ccccc3C(=O)/C2=N\S(=O)(=O)c2cccs2)cc1	-1.4	123.0	67.5*	108.1

Source: PubChem BioAssay
